The values below come from ChEMBL document CHEMBL1149435, “Inactivation of S-adenosyl-L-homocysteine hydrolase by 6'-cyano-5',6'-didehydro-6'-deoxyhomoadenosine and 6'-chloro-6'-cyano-5',6'-didehydro-6'-deoxyhomoadenosine. Antiviral and cytotoxic effects” (J Med Chem, 2006).

Structures are written as SMILES. In brackets after ≈: the same amount, converted by molar mass. Where only a bound is given, the exact number is not on record here.

Experiment [1] has as its system Cytomegalovirus. The experiment can be described thus: Antiviral activity against Cytomegalovirus AD169 in human embryonic lung cells. Format: functional, organism-based. Conditions: Human betaherpesvirus 5, AD169, lung. An outline of the steps: (§1)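 Human embryonic lung cell cultures were infected with cytomegalovirus, and the effect on viral plaque formation was scored. EC50 is the concentration, in µg/mL, that reduced virus plaque formation by 50%.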

The subject of experiment [2] is Cytomegalovirus. The experiment can be described thus: Antiviral activity against Cytomegalovirus Davis in human embryonic lung cells. Conditions: Human betaherpesvirus 5, Davis. Format: functional, organism-based. In outline:
as §1

Experiment [3] concerns Human alphaherpesvirus 3. The experiment can be described thus: Antiviral activity against TK+ VZV OKA in human embryonic lung cells. Format: functional, organism-based. Conditions: Human alphaherpesvirus 3, OKA.
In experiment [4] the test system is Human alphaherpesvirus 3. As to the kind of experiment: Antiviral activity against TK- VZV 07/10 in human embryonic lung cells. The experiment is classed as functional, organism-based. Conditions: Human alphaherpesvirus 3, 07/10, lung.
In experiment [5] the test system is HEL. The experiment can be described thus: Cytotoxicity as determined by alteration in the cell morphology of HEL cells. The experiment is classed as functional. Conditions: Homo sapiens. An outline of the steps: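 Human embryonic lung cells were examined by microscope for changes in morphology. MCC is the minimum concentration, in µg/mL, that caused a microscopically detectable alteration of cell morphology.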

The test system of experiment [6] is HEL. The experiment can be described thus: Cytotoxicity against HEL cells. Format: functional. Conditions: Homo sapiens. An outline of the steps: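 Cytotoxicity was measured in human embryonic lung cells as inhibition of cell growth. CC50 is the concentration, in µg/mL, that reduced cell growth by 50%.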
For a further experiment, the target named is Adenosylhomocysteinase (Homo sapiens, UniProt P23526). The experiment can be described thus: Inhibitory activity against AdoHcy Hydrolase. In outline: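 Purified recombinant placental AdoHcy hydrolase was preincubated with inhibitor at several concentrations in assay buffer at 37 °C. Remaining activity was measured in the synthetic direction. Ki and kinact came from the Kitz–Wilson method. […] Irreversibility was checked by 24 h dialysis.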
Chain of Adenosylhomocysteinase (P23526 whole entry): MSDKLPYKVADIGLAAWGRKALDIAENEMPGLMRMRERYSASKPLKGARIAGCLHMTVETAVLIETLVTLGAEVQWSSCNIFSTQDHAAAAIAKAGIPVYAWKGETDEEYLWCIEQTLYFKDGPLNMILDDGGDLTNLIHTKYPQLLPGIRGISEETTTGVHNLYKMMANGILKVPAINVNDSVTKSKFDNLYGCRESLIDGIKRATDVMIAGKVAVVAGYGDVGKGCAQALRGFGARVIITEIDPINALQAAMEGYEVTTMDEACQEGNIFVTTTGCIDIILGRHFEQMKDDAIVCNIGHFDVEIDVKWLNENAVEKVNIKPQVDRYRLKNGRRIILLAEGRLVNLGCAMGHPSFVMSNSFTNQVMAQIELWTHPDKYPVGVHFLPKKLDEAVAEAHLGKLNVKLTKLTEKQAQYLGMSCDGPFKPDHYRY

As usually defined, the EC50 is the concentration that produces a half-maximal response. High values mean a need for much substance, low ones an effect from little substance. A word on the CC50: it is the concentration giving 50% cytotoxicity. Higher therefore signals better tolerance by the cells. Consider `N#C/C=C\[C@H]1O[C@@H](n2cnc3c(N)ncnc32)[C@H](O)[C@@H]1O`, for which the 50% effective concentration (EC50) in the experiment on Cytomegalovirus [1], in the experiment with Cytomegalovirus [2], in the experiment with Human alphaherpesvirus 3 [3] and in the experiment on Human alphaherpesvirus 3 [4] was more than 20 µg/mL each time. In addition, in the experiment with HEL [5], the MCC was found to be 100 µg/mL. This molecule also had a cytotoxic concentration (CC50) in the experiment on HEL [6] of more than 20 µg/mL.
Regarding `N#C/C=C/[C@H]1O[C@@H](n2cnc3c(N)ncnc32)[C@H](O)[C@@H]1O`, the EC50 in the experiment with Cytomegalovirus [1], in the experiment with Cytomegalovirus [2], in the experiment on Human alphaherpesvirus 3 [3] and in the experiment with Human alphaherpesvirus 3 [4] was more than 20 µg/mL each time. Further, the MCC in the experiment with HEL [5] was not below 20 µg/mL. The same molecule returned a half-maximal cytotoxic concentration (CC50) with HEL [6] of 11 µg/mL (≈ 38.2 µM).
For orientation: Ki means a measure of affinity in units of concentration, obtained from inhibition or displacement. Low readings indicate higher affinity, high ones lower affinity. `N#C/C(Cl)=C\[C@H]1O[C@@H](n2cnc3c(N)ncnc32)[C@H](O)[C@@H]1O`: the Ki on Adenosylhomocysteinase stood at 17 µM. The EC50 was more than 20 µg/mL with Cytomegalovirus [1], more than 20 µg/mL with Cytomegalovirus [2], 11 µg/mL (≈ 34.1 µM) with Human alphaherpesvirus 3 [3] and 17 µg/mL (≈ 52.7 µM) with Human alphaherpesvirus 3 [4]. Also, the MCC in the experiment with HEL [5] amounted to 100 µg/mL. In the experiment on HEL [6], this molecule came in with a CC50 of 1.2 µg/mL (≈ 3.72 µM).
`Nc1nc2c(ncn2COCCO)c(=O)[nH]1` [ACYCLOVIR] had an MCC with HEL [5] of more than 400 µg/mL. The same molecule yielded a cytotoxic concentration (CC50) in the experiment on HEL [6] of 118 µg/mL (≈ 524 µM).
For the molecule `O=c1[nH]c(=O)n([C@H]2C[C@H](O)[C@@H](CO)O2)cc1/C=C/Br` [BRIVUDINE], the EC50 is 0.0051 µg/mL (≈ 0.0153 µM) with Human alphaherpesvirus 3 [3] and 149 µg/mL (≈ 447 µM) in the experiment with Human alphaherpesvirus 3 [4]. The same molecule gave an MCC in the experiment on HEL [5] of more than 400 µg/mL. The same molecule registered a cytotoxic concentration (CC50) with HEL [6] of more than 200 µg/mL.
Consider `Nc1ccn(C[C@@H](CO)OCP(=O)(O)O)c(=O)n1.O.O` [CIDOFOVIR], for which the EC50 worked out at 0.49 µg/mL with Cytomegalovirus [1] and 0.64 µg/mL in the experiment on Cytomegalovirus [2]. This molecule returned an MCC with HEL [5] not below 400 µg/mL. For the same molecule, the cytotoxic concentration (CC50) in the experiment on HEL [6] is 23 µg/mL.
In the same order, the values of `Nc1nc2c(ncn2COC(CO)CO)c(=O)[nH]1` [GANCICLOVIR] are 3.2 µg/mL (≈ 12.5 µM), 3.2 µg/mL (≈ 12.5 µM), not below 400 µg/mL and 34 µg/mL (≈ 133 µM).
